From paper PMC5609517 (Chemical Science, 2017)

Columns and labels:
[1] = assay type: physicochemical; details: solutions in aqueous media at pH < 7, prolonged periods (>1 week)
[2] = test system: MDCK cells; test: Imaging of carbon monoxide in living cells with fluorescent probe COP-1; assay type: cell-based, Canine; details: 10 μM, at 8 and 37 °C, against respective iCORM (50 μM)
Summary of the method: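 MDCK cells exposed at 37 °C and at 8 °C to test compound (10 μM) or to its CO-depleted product (iCORM, 50 μM) as comparator. Intracellular CO was detected with the CO-selective fluorescent probe COP-1, read as intracellular fluorescence.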

CC12C(=O)C(C)(C(c3ccccc3)=C1c1ccccc1)C1(Br)C(=O)N(CCNCCN)C(=O)C21.O=C(O)C(F)(F)F.O=C(O)C(F)(F)F (centres unmarked) [oCOm-23]
formation of the corresponding iCORM [1]: no sign of the formation | CO delivery to cells / increased intracellular CO levels (COP-1) [2]: confirmed
